Data set [1] deals with E coli K12 biofilm. The data set can be described thus: Biofilm formation inhibition, crystal violet staining. The note with it: at 2 ug/mL. It is filed as cell-based, Escherichia coli.
Data set [2] deals with Acinetobacter baumannii ATCC 19606. It is filed as cell-based. The note with it: ATCC 19606, pH 7.
The subject of data set [3] is Staphylococcus aureus ATCC 43300 MRSA. Type of data set: cell-based. The note with it: ATCC 43300, pH 7.
Data set [4] concerns Cryptococcus neoformans var. grubii H99 ATCC 20882. It is filed as cell-based. Particulars: ATCC 20882, pH 7.
Data set [5] concerns Klebsiella pneumoniae ATCC 700603. Type of data set: cell-based. The note with it: ATCC 700603, pH 7.
Data set [6] has as its system Candida albicans ATCC 90028. Type of data set: cell-based. The note with it: ATCC 90028, pH 7.
For data set [7], the system named is Escherichia coli ATCC 25922. Type of data set: cell-based. The note with it: ATCC 25922, pH 7.
Data set [8] can be described thus: Zeta potential. The note with it: Aqueous solution of 2 mmolar concentration in pH 7. Type of data set: physicochemical.
Data set [9] has as its system HCEC (Immortalized Human Colonic Epithelial Cell). Type of data set: cell-based. Particulars: 24 h.
In data set [10] the test system is Psedomonas aeruginosa ATCC 27853. It is filed as cell-based, Pseudomonas aeruginosa. Particulars: ATCC 27853, pH 7.
The test system of data set [11] is HaCaT (Immortalized Human Keratinocyte). Type of data set: cell-based. The note with it: 24 h.
The test system of data set [12] is S. aureus JE2 biofilm. Put plainly: Biofilm formation inhibition, crystal violet staining. The note with it: at MIC. It is filed as cell-based, Staphylococcus aureus. Summed up:
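S. aureus JE2 initial inocula were exposed to test compound in two-fold dilutions from 16 to 4 μg/mL, with vancomycin or gentamicin at 4 to 1 μg/mL as comparators. Biofilm formed was quantified by crystal violet staining.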

Values after ≈ are worked out from the molar mass of the structure shown.

As to `CNC(C)C1CCC(N)C(OC2C(N)CC(N)C(OC3OCC(C)(O)C(NC)C3O)C2O)O1` (stereo not shown) [Gen, Gentamicin], the “reduction of E coli biofilm formation” value in [1] was “about 54. 3%”.

In the case of `CCCCCCCC(=O)NCCCC[C@H](NC(=O)CCCCCCC)C(=O)N[C@@H](CCCCN)C(=O)N[C@@H](CCCCN)C(=O)N[C@@H](CCCCN)C(=O)N[C@@H](CCCCN)C(=O)N[C@@H](CCCCN)C(N)=O` [PA 8], the “MIC Ab (A. baumannii ATCC 19606)” value in data set [2] is >32 µg/mL. The “MIC Sa (S. aureus ATCC 43300 MRSA)” value in [3] is >32 µg/mL. Moreover, in data set [4], the “MIC Cn (C. neoformans var. grubii H99 ATCC 20882)” value was >32 µg/mL. Besides, in [5], the “MIC Kp (K. pneumoniae ATCC 700603)” value was >32 µg/mL. Also, the “MIC Ca (C. albicans ATCC 90028)” value in data set [6] was >32 µg/mL. In data set [7], the “MIC Ec (E. coli ATCC 25922)” value is >32 µg/mL. This compound yielded a Zeta potential in [8] of 18.83 ± 1.69 mV. The “IC50 HCEC” value in data set [9] is 19.3 µg/mL (≈ 18.6 µM). Further, the “MIC Pa (P. aeruginosa ATCC 27853)” value in data set [10] was >32 µg/mL. The “IC50 HaCaT” value in data set [11] was found to be 40.4 µg/mL (≈ 38.9 µM).

In turn, `CCCCCCCCCCCCCCCCCC(=O)NCCCC[C@H](NC(=O)CCCCCCCCCCCCCCCCC)C(=O)N[C@@H](CCCCN)C(=O)N[C@@H](CCCCN)C(=O)N[C@@H](CCCCN)C(=O)N[C@@H](CCCCN)C(=O)N[C@@H](CCCCN)C(N)=O` [PA 9] came in with a Zeta potential in data set [8] of 41.40 ± 1.05 mV.

`CN[C@H](CC(C)C)C(=O)N[C@H]1C(=O)N[C@@H](CC(N)=O)C(=O)N[C@H]2C(=O)N[C@H]3C(=O)N[C@H](C(=O)N[C@H](C(=O)O)c4cc(O)cc(O)c4-c4cc3ccc4O)[C@H](O)c3ccc(c(Cl)c3)Oc3cc2cc(c3O[C@@H]2O[C@H](CO)[C@@H](O)[C@H](O)[C@H]2O[C@H]2C[C@](C)(N)[C@H](O)[C@H](C)O2)Oc2ccc(cc2Cl)[C@H]1O` [Van, Vancomycin]: the “reduction of MRSA biofilm formation” value in data set [12] is recorded as “up to 92.80 ± 0.68%”.

For the origin of these results see PMC7199185 (ACS applied materials & interfaces, 2019).
